Screening data (PubChem BioAssay)
MrgX1 PAM: allosterically activates human MrgX1 receptor signaling | Q96LB2 | MrgX1-HEK293, Fluo-4 calcium flux, FDSS; hits give high values | B-score at 10 µM | 0.63% of 310,000 active;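 active = plate-corrected calcium response at least 3 library SD above typical, normal starting fluorescence, not activating the receptor alone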;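 note: compound read alongside a low EC10 to EC30 dose of BAM8-22 agonist; peak minus trough fluorescence over baseline measured at the second addition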
Target sequence (Q96LB2 whole entry, looked up): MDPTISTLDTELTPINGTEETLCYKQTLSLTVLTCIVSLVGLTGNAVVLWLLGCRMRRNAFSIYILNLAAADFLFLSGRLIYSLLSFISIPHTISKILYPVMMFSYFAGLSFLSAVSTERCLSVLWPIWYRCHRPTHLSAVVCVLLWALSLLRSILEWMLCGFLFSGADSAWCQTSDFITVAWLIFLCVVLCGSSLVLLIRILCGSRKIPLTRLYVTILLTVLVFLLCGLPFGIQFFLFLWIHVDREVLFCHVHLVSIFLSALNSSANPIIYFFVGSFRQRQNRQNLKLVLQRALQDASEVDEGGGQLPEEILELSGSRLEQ
RGS4 act: RGS4 potentiation or activation; HEK293 M3R/inducible RGS4, carbachol calcium flux Fluo4; hits give low values; B-score at 10 µM; 0.92% of 310,000 active;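 active = B-score of the integrated calcium signal more than 4 SD below the library mean, with starting fluorescence not abnormally high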;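 note: negative B-score means reduced calcium response which marks RGS4 activation or potentiation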
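Material: Inducible-RGS4 HEK293 cells carrying M3 receptor; also added: carbachol at ECmax as muscarinic agonist stimulus; incubation: compound preincubation 20 min at room temperature before agonist; signal: Fluo4-AM (2 µM) calcium-flux fluorescence, kinetic read; measure: integrated calcium ratio converted to B score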
RGS4 block: inhibitors of human RGS4; 0.45% of 310,000 active; P49798; B-score at 10 µM; HEK293 M3R/RGS4 inducible, Fluo-4 calcium flux; hits give high values; triggered by carbachol at its EC20; AID 463165;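 active = B-score, a plate-corrected calcium signal, over three deviations above library mean, with baseline fluorescence within five deviations of library mean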;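 note: RGS4 expression induced by doxycycline in cells with stable M3 receptor; B-score is computed from the integrated fluorescence ratio over baseline after carbachol; higher B-score means a larger calcium signal and so more RGS4 inhibition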
Target sequence (P49798 whole entry, looked up): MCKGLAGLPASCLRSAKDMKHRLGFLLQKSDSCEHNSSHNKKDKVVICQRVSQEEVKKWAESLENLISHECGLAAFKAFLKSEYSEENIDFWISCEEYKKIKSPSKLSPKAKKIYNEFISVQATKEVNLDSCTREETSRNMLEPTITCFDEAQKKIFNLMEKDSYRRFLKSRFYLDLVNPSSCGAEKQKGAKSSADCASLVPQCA
MrgX1 antag: human MrgX1 receptor antagonism, primary screen. Q96LB2. MRGX1-HEK293 calcium flux, Fluo-4, BAM8-22 antagonism; hits give low values. B-score at 10 µM. 1.3% of 310,000 active;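 active = calcium-response B-score plate-corrected more than 3 library SD below zero, starting fluorescence within 5 deviations, no agonist response on first addition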;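 note: peak minus trough fluorescence over baseline after final BAM8-22 challenge near maximal dose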
MrgX1 ag: agonists of human MrgX1 receptor | Q96LB2 | MrgX1-HEK293 cells, Fluo-4 calcium fluorescence, agonist mode; hits give high values | B-score at 10 µM | 0.44% of 310,000 active;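 active = calcium response B-score plate-corrected fluorescence ratio at least 3 library SD, with starting fluorescence B-score inside 5 SD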
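Test system: HEK293 cells stably expressing human MrgX1 receptor; amount: 15,000 cells per well; doses: compound delivered in addition one of three; times: overnight plating before 1 h dye loading; detection: Fluo-4 NW calcium-flux fluorescence, kinetic read; read-out basis: B-scored fluorescence response ratio; controls: positive and negative controls per plate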
RGS4 inh valid: RGS4 inhibitor validation. shares compounds with RGS4 block. 65% of 1,700 active. AID 492999. HEK293 M3R/RGS4, carbachol calcium Fluo-4 fluorescence; carbachol added at its EC20; 0 = buffer wells, 100 = carbachol control. calcium response, % at 10 µM;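 active = duplicate-averaged calcium response above the buffer-only control mean plus 5 SD of those controls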;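 note: integrated fluorescence ratio F max minus min over baseline F0; higher response in RGS4-induced cells means RGS4 inhibition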
RGS4 uninduced: counter-screen for RGS4 inhibitors: effect in non-induced cells. shares compounds with RGS4 block. HEK293 M3R non-induced, carbachol calcium Fluo-4; submaximal (EC20) carbachol stimulus; buffer wells 0%, carbachol control wells 100%. activity (percent), % at 10 µM. 20% of 1,900 active. AID 493000; call rule not given here;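 note: RGS4 induction absent so cells express M3R without RGS4; higher means more calcium signal and flags a non-specific hit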
M3R basal Ca ctr: signal in non-induced cells without carbachol, RGS4 inhibitor counter-screen. calcium response (agonist-mode artifact), % at 10 µM. AID 493001. shares compounds with RGS4 block. HEK293 M3R/RGS4 non-induced, Fluo-4 calcium, no carbachol; normalised: buffer wells 0%, carbachol wells 100%. 22% of 1,900 active;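 active = duplicate-averaged calcium rise in uninduced cells above buffer wells' mean plus 5 SD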
* marks the source's active call; other numbers are inactive results; i = inactive; · = no result shown. Most compounds without a hit are left out; they make up all but 3.5% or so of the library.

SMILES	MrgX1 PAM	RGS4 act	RGS4 block	MrgX1 antag	MrgX1 ag	RGS4 inh valid	RGS4 uninduced	M3R basal Ca ctr
N/C(=N\OC(=O)c1cccnc1)c1ccccc1Cl	i	i	i	i	i	·	·	·
CC(=C/C(=O)O)/C=C/c1ccco1	i	i	5.4*	i	i	7.0%*	i	i
Cc1c(/C=N/NC(=O)CNc2ccccc2)c2ccccn2c1C(=O)c1ccccc1	i	i	i	i	i	i	i	16%*
CCC(C)Sc1nc2c(cnn2-c2ccc(C)cc2)c(=O)[nH]1 (stereo not given)	i	i	i	i	i	·	·	·
O=c1oc2ccccc2c(O)c1/C=C1\C=Nc2ccccc21	i	i	22*	i	i	66%*	i	48%*
COc1c(F)c(F)c(C(=O)Nc2c(C)cc(Br)cc2C)c(F)c1F	i	i	i	i	i	·	·	·
CN1C2CCC1CC(OC(=O)C(CO)c1ccccc1)C2 (stereo not given)	i	·	·	i	i	·	·	·
CC(C)N1C(=O)S/C(=C/c2ccccc2OCc2ccc(C(=O)O)cc2)C1=O	i	i	i	i	i	i	i	i
Cc1ccc(C(=O)C(C)OC(=O)C2CCN(c3ccc(C(F)(F)F)cn3)CC2)cc1C (stereo not given)	i	i	i	i	i	·	·	·
Cc1ccc(NS(=O)(=O)N(C)C)cc1	i	i	i	i	i	·	·	·
CCCCC1=CC2=C(c3ccco3)C(=O)C(C)(OC(=O)c3ccc(OC)cc3)C(=O)C2=CN1CCCN(CC)CC (stereo not given)	i	i	i	i	i	i	i	i
O=c1[nH]c2cc3c(cc2cc1CN(Cc1ccco1)C(=S)NCCCN1CCOCC1)OCCO3	i	i	i	i	i	·	·	·
CCOC(=O)[C@@H]1[C@H]2COc3ccccc3[C@H]2N2C(=O)N(c3cccc(Cl)c3)C(=O)[C@@]12C	i	i	6.5*	i	i	36%*	32%*	i
Cc1ccc(N=C/C(C(=O)C(F)(F)F)=C(\O)c2ccco2)cc1Cl	i	i	i	i	i	·	·	·
CCOC(=O)N1CCN(C(=O)CSCC(=O)Nc2nc(-c3ccc(Cl)s3)cs2)CC1	i	i	i	i	i	i	i	i
C=CCSc1nc2ccccc2c(=O)n1Cc1ccccc1	i	i	i	i	i	·	·	·
Cc1ccc(NC(=O)C(=Cc2ccc(C(=O)O)cc2)C(=O)Nc2ccc(C)cc2C)c(C)c1	i	i	11*	i	i	18%*	i	i
CC1CCCN(CCCNS(=O)(=O)c2ccc3c(c2)CCN3C(=O)C2CC2)C1 (stereo not given)	i	i	i	i	i	·	·	·
Cc1ccnc(NS(=O)(=O)c2ccc(NC(=O)CC(C)c3ccccc3)cc2)n1 (stereo not given)	i	i	6.2*	i	i	5.0%*	i	i
COC(=O)CCCC1=CC2=C(c3ccccc3)C(=O)C(C)(OC(=O)C3CCCC3)C(=O)C2=CN1C1CC1 (stereo not given)	i	i	i	i	i	·	·	·
Cc1ccc(CSCc2ccc(C(=O)O)o2)cc1	i	i	5*	i	i	i	i	i
CCn1c(=O)cc(C(=O)OC)sc1=Nc1ccc(F)c(F)c1	i	i	13*	i	i	56%*	80%*	i
Fc1ccccc1CN1CCCC(NC2CCC2)C1 (stereo not given)	i	i	6.9*	i	i	8.0%*	i	i
CC1CCC2(CC1)NC(=O)N(CC(=O)NC(=O)NC1CCCC1)C2=O (stereo not given)	i	i	i	i	i	·	·	·
CCOC(=O)C1CCN(S(=O)(=O)c2cc3c4c(c2)C(C)C(=O)N4CCC3)CC1 (stereo not given)	i	i	i	i	i	·	·	·
SMILES	MrgX1 PAM	RGS4 act	RGS4 block	MrgX1 antag	MrgX1 ag	RGS4 inh valid	RGS4 uninduced	M3R basal Ca ctr
Cc1cc(C)n(CCC(=O)N=Nc2c(O)[nH]c3ccc(Br)cc23)n1	i	i	i	i	i	·	·	·
Cc1nn(-c2ccccc2)c2c1cc1c(=O)n(C)c(=O)nc-1n2-c1ccccc1F	i	i	i	i	i	·	·	·
Cc1cc(C)c2c(=O)[nH]c(SCc3ccc([N+](=O)[O-])cc3)nc2n1	i	i	i	i	i	·	·	·
Cc1cccc(-n2ccc(=O)c(C(=O)Nc3ccc(S(=O)(=O)Nc4onc(C)c4C)cc3)n2)c1	i	i	4.7*	i	i	7.0%*	i	i
O=C(CN1C(=O)c2ccccc2S1(=O)=O)NCc1cccs1	i	i	i	i	i	·	·	·
COc1ccccc1-c1c(-c2ccc(O)cc2O)n[nH]c1C(F)(F)F	i	i	11*	i	i	40%*	33%*	i
Cc1ccc(NCC(=O)N/N=C/c2ccc(-c3cccc(C(F)(F)F)c3)o2)cc1	i	i	28*	i	i	62%*	37%*	i
CC(C)N(CCCNC(=O)C1CCN(C(=O)c2cc3sccc3n2C)CC1)Cc1ccccc1	i	i	i	i	i	·	·	·
COC(=O)c1sc(NC(=O)CSc2nc3cccnc3n2C2CCCCC2)nc1C	i	i	4.9*	i	i	9.5%*	i	i
CC(=O)OCCNc1cc(Sc2nc3ccccc3[nH]2)c2nonc2c1[N+](=O)[O-]	i	i	15*	i	i	6.5%*	i	i
O=C(/C=C/c1ccc([N+](=O)[O-])cc1)c1cccnc1	i	i	18*	i	i	39%*	52%*	i
CCCCCCCCn1c2c(c(=N)c3ccccc31)CCC2	·	i	i	·	·	·	·	·
CCC1S/C(=N/N=C/c2cccs2)NC1=O (stereo not given)	i	i	i	i	i	·	i	i
COc1ccc(C)cc1S(=O)(=O)N1CCCC(C(=O)N2CCOCC2)C1 (stereo not given)	i	i	i	i	i	i	i	i
